Test results: ChEMBL document CHEMBL3763097, “Synthesis and biological evaluation of 5,10-dihydro-11H-dibenzo[b,e][1,4]diazepin-11-one structural derivatives as anti-cancer and apoptosis inducing agents” (Eur J Med Chem, 2016)
The source made the active and inactive calls. The rule behind the calls is not given here.

Key:
[1] = test system: A549 (human); test: Induction of apoptosis in human A549 cells assessed as early apoptotic cells at 2 uM after 24 hrs by Annexin V-FITC/PI dual staining based flow cytometry (reference value: 0.3%)
[2] = test system: MDA-MB-231; test: Cell cycle arrest in human MDA-MB-231 cells assessed as accumulation at G0/G1 phase at 0.5 uM after 24 to 48 hrs by propidium iodide staining based flow cytometry (reference value: 74.4%); type: functional
Procedure, shortened: (§1)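 Cells were seeded at 1×10^6 per well and treated 24 h later with 0.5, 1 or 2 µM compound; DMSO-treated cells served as control. Methods give harvest at 48 h (floating plus trypsinised cells); the figure legend says 24 h. Cells were fixed in 70% ethanol for 30 min at 4 °C and stained with PI, Triton X-100 and RNase A for 15 min in the dark. 10000 events were counted by flow cytometry.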

[3] = test system: A549; test: Induction of apoptosis in human A549 cells assessed as viable cells at 1 uM after 24 hrs by Annexin V-FITC/PI dual staining based flow cytometry (reference value: 85%); type: functional; settings: A549, 24 h, read-out: Activity
[4] = test system: MDA-MB-231; test: Cell cycle arrest in human MDA-MB-231 cells assessed as accumulation at G2/M phase after 24 to 48 hrs by propidium iodide staining based flow cytometry; type: functional
Procedure, shortened: as §1

[5] = test system: A549; test: Cell cycle arrest in human A549 cells assessed as accumulation at G2/M phase after 24 to 48 hrs by propidium iodide staining based flow cytometry; type: functional
Procedure, shortened: as §1

[6] = test system: MDA-MB-231; test: Cell cycle arrest in human MDA-MB-231 cells assessed as accumulation at G2/M phase at 1 uM after 24 to 48 hrs by propidium iodide staining based flow cytometry (reference value: 20.2%); type: functional
Procedure, shortened: as §1

[7] = test system: A549; test: Cell cycle arrest in human A549 cells assessed as accumulation at G2/M phase at 2 uM after 24 to 48 hrs by propidium iodide staining based flow cytometry (reference value: 22.3 to 31%); type: functional
Procedure, shortened: as §1

[8] = test system: MDA-MB-231; test: Disruption of mitochondrial membrane potential in human MDA-MB-231 cells at 0.5 to 2 uM after 48 hrs by Rhodamine-123 staining based spectrofluorometry; type: functional
Procedure, shortened: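 Cells were seeded at 5×10^5 cells/mL overnight and treated with 0.5, 1 and 2 µM compound; the methods say 24 h and the results text says 48 h. Trypsinised cells were washed and stained with rhodamine-123 (2 µM in PBS) for 30 min at room temperature in the dark, washed and read by spectrofluorometer. Data are mean ± SD of three independent experiments.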

[9] = test system: MDA-MB-231; test: Cell cycle arrest in human MDA-MB-231 cells assessed as accumulation at G0/G1 phase at 2 uM after 24 to 48 hrs by propidium iodide staining based flow cytometry (reference value: 74.4%); type: functional
Procedure, shortened: as §1

[10] = test system: MCF7; test: Cytotoxicity against human MCF7 cells assessed as growth inhibition after 72 hrs by MTT assay; type: functional, cell-based; settings: MCF7, 72 h
Procedure, shortened: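 Cells in RPMI 1640 (PC-3, A549, MDA-MB-231) or DMEM (U87MG, MCF-7) with 10% FBS, passages 4-10, were seeded at 3000-5000 per well and left 24 h. Compounds in DMSO/medium were added for 72 h; DMSO served as control. MTT (5 mg/mL) was added for 4 h and formazan dissolved in DMSO. Absorbance was read at 570 nm minus 630 nm. % inhibition was taken versus DMSO, with IC50 by probit; mean ± SD of three experiments in triplicate.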

[11] = test system: A549; test: Induction of apoptosis in human A549 cells assessed as condensation of nuclei at 0.5 to 2 uM after 48 hrs by Hoechst […] staining based fluorescence microscopy; type: functional, cell-based
Procedure, shortened: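 Cells at 25×10^4 per well were allowed to adhere 24 h, then treated with 0.5, 1 and 2 µM compound for 48 h at 37 °C. After a PBS wash they were stained with Hoechst […] (5 µg/mL) for 30 min at room temperature and washed twice. Nuclear morphology was viewed by fluorescence microscopy (ex 350/em 460 nm).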

Structure (SMILES): O=C1c2ccccc2Nc2ccccc2N1Cc1cn(Cc2ccccc2)nn1
- Activity [1]: 19.3%
- Activity [2]: 73.6%
- viability at 1 µM [3]: 72%
- Activity [4]: Dose-dependent effect
- Activity [5]: Dose-dependent effect
- Activity [6]: 33.6%
- Activity [7]: 51.3%
- Activity [8]: 20%
- Activity [9]: 33.3%
- IC50 [10]: 7.29 µM
- Activity [11]: Active
